Laboratory results taken from ChEMBL document CHEMBL2380254, “Optimization of tocotrienols as antiproliferative and antimigratory leads” (Eur J Med Chem, 2013).

Experiments:
[1] = system: DU-145; test: Growth inhibition of human DU145 cells after 48 hrs by sulforhodamine B assay; assay type: functional; conditions: DU-145, 48 h
In short: (§1)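 NCI-60 screen: cells in RPMI 1640 with 5% FBS and 2 mM glutamine, 5000–40,000 cells/well, preincubated 24 h. Five concentrations (10-fold dilutions; 100 to 0.001 µM) applied for 48 h at 37 °C. TCA fixation, SRB stain, absorbance at 515 nm. Time-zero plates included; GI50 where 100×(T−T0)/(C−T0)=50.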

[2] = system: U-251; test: Growth inhibition of human U251 cells after 48 hrs by sulforhodamine B assay; assay type: functional; conditions: U-251, 48 h
In short: (§2)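 NCI-60 five-dose screen. Cells were grown in RPMI 1640 with 5% FBS and 2 mM L-glutamine, plated at 5000–40,000 cells/well and incubated 24 h before dosing, with T0 plates TCA-fixed. DMSO stocks were diluted to doses of […] and exposed 48 h at 37 °C, 5% CO2. Cells were fixed with cold TCA (final 10%, 60 min, 4 °C), stained with 0.4% SRB in 1% acetic acid for 10 min, solubilized in 10 mM trizma base and read at 515 nm. GI50 is where 100×(T−T0)/(C−T0)=50.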

[3] = system: NCI-H460; test: Growth inhibition of human NCI-H460 cells assessed as cell growth at 10 uM after 48 hrs by sulforhodamine B assay; assay type: functional; conditions: NCI-H460, 48 h, read-out: Activity
In short: (§3)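 Single-dose NCI-60 screen: adherent cells in RPMI 1640 with 5% FBS were exposed to 10 µM for 48 h at 37 °C after a 24 h preincubation. They were fixed in situ with cold TCA (10% final), stained with 0.4% SRB in 1% acetic acid, solubilized in 10 mM Tris base, and read at 515 nm. Percent growth was taken relative to time-zero and control plates.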

[4] = system: SK-OV-3; test: Growth inhibition of human SKOV3 cells assessed as cell growth at 10 uM after 48 hrs by sulforhodamine B assay; assay type: functional; conditions: SK-OV-3, 48 h, read-out: Activity
In short: (§4)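 Single-dose NCI-60 test at 10 µM. Cells were grown in RPMI 1640 with 5% FBS and 2 mM L-glutamine, preincubated 24 h, with T0 plates TCA-fixed. Exposure was 48 h at 37 °C, 5% CO2. Cells were fixed with cold TCA (final 10%, 4 °C, 60 min), stained with SRB and read at 515 nm. Percent growth was taken relative to T0 and untreated control; negative values denote cell kill.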

[5] = system: SNB-75; test: Growth inhibition of human SNB75 cells assessed as cell growth at 10 uM after 48 hrs by sulforhodamine B assay; assay type: functional; conditions: SNB-75, 48 h, read-out: Activity; in short: as §4
[6] = Growth inhibition of human HCC2998 cells assessed as cell growth at 10 uM after 48 hrs by sulforhodamine B assay; assay type: functional; conditions: HCC 2998, 48 h, read-out: Activity
In short: (§5)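 NCI-60 single-dose screen at 10 µM: cells in RPMI 1640 with 5% FBS, preincubated 24 h, then exposed 48 h at 37 °C. TCA fixation (16% final for suspension cells), SRB staining, absorbance 515 nm. Percent growth relative to time-zero and untreated control plates; negative values indicate cell kill.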

[7] = system: KM12; test: Growth inhibition of human KM12 cells assessed as cell growth at 10 uM after 48 hrs by sulforhodamine B assay; assay type: functional; conditions: KM12, 48 h, read-out: Activity; in short: as §5
[8] = Growth inhibition of human EKVX cells after 48 hrs by sulforhodamine B assay; assay type: functional; in short: as §1
[9] = system: MCF7; test: Antiproliferative activity against human MCF7 cells by MTT assay; assay type: functional, cell-based
In short: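 Cells plated at 8 × 10^3/well (MDA-MB-231) or 10^4/well (MCF7) in 96-well plates. Compounds fed in media with 5% FBS (MDA-MB-231) or 1% FBS (MCF7). MTT read-out of viable cells.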

[10] = system: ACHN; test: Growth inhibition of human ACHN cells assessed as cell growth at 10 uM after 48 hrs by sulforhodamine B assay; assay type: functional; conditions: read-out: Activity; in short: as §5
[11] = system: OVCAR-8; test: Growth inhibition of human OVCAR8 cells assessed as cell growth at 10 uM after 48 hrs by sulforhodamine B assay; assay type: functional; conditions: OVCAR-8, 48 h, read-out: Activity; in short: as §3
[12] = system: PC-3; test: Growth inhibition of human PC3 cells after 48 hrs by sulforhodamine B assay; assay type: functional; conditions: PC-3, 48 h
In short: (§6)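 NCI-60 panel cells grown in RPMI 1640 with 5% FBS and 2 mM L-glutamine, seeded at 5000–40,000 cells/well and preincubated 24 h. Five 10-fold dilutions (0.001–100 µM) from DMSO stocks were added for 48 h at 37 °C. Adherent cells were fixed with cold TCA (10% final) for 60 min at 4 °C, stained with 0.4% SRB, and read at 515 nm. GI50 was set where 100×(T−T0)/(C−T0)=50.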

[13] = Growth inhibition of human NCI-ADR-RES cells after 48 hrs by sulforhodamine B assay; assay type: functional; in short: as §6
[14] = system: UACC-257; test: Growth inhibition of human UACC257 cells after 48 hrs by sulforhodamine B assay; assay type: functional; conditions: UACC-257, 48 h; in short: as §2
[15] = system: NCI-H322M; test: Growth inhibition of human NCI-H322M cells assessed as cell growth at 10 uM after 48 hrs by sulforhodamine B assay; assay type: functional; conditions: read-out: Activity; in short: as §3
[16] = system: SNB-19; test: Growth inhibition of human SNB19 cells assessed as cell growth at 10 uM after 48 hrs by sulforhodamine B assay; assay type: functional; conditions: SNB-19, 48 h, read-out: Activity; in short: as §4
[17] = system: A549; test: Growth inhibition of human A549/ATCC cells assessed as cell growth at 10 uM after 48 hrs by sulforhodamine B assay; assay type: functional; conditions: A549, 48 h, read-out: Activity; in short: as §5
[18] = system: HCT-116; test: Growth inhibition of human HCT116 cells after 48 hrs by sulforhodamine B assay; assay type: functional; conditions: HCT-116, 48 h; in short: as §1
[19] = system: HT-29; test: Growth inhibition of human HT-29 cells after 48 hrs by sulforhodamine B assay; assay type: functional; conditions: HT-29, 48 h; in short: as §1
[20] = system: SR; test: Growth inhibition of human SR cells after 48 hrs by sulforhodamine B assay; assay type: functional
In short: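 Suspension leukemia line in RPMI 1640 with 5% FBS and 2 mM L-glutamine, NCI-60 five-dose format ([…]), 48 h at 37 °C. Settled cells were fixed with 80% TCA (final 16%), stained with SRB and read at 515 nm. GI50 is where 100×(T−T0)/(C−T0)=50, with T0 measured at dosing.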

[21] = system: HL-60(TB); test: Growth inhibition of human HL-60(TB) cells assessed as cell growth at 10 uM after 48 hrs by sulforhodamine B assay; assay type: functional; conditions: HL-60, 48 h, read-out: Activity
In short: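 NCI-60 single-dose screen run at 10 µM on HL-60(TB) suspension cells in RPMI 1640 with 5% FBS and 2 mM L-glutamine. Cells were preincubated for 24 h, with a time-zero plate fixed then. Exposure lasted 48 h at 37 °C. Settled cells were fixed with TCA (16% final), stained with SRB and read at 515 nm. Percent growth is relative to control and T0.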

[22] = system: HOP-92; test: Growth inhibition of human HOP92 cells after 48 hrs by sulforhodamine B assay; assay type: functional; conditions: HOP-92, 48 h; in short: as §1

Structure (SMILES) | GI50 [1] | GI50 [2] | growth at 10 µM [3] | growth at 10 µM [4] | growth at 10 µM [5] | growth at 10 µM [6] | growth at 10 µM [7] | GI50 [8] | IC50 [9] | growth at 10 µM [10] | growth at 10 µM [11] | GI50 [12] | GI50 [13] | GI50 [14] | growth at 10 µM [15] | growth at 10 µM [16] | growth at 10 µM [17] | GI50 [18] | GI50 [19] | GI50 [20] | also measured
CC(C)=CCC/C(C)=C/CC/C(C)=C/CC[C@]1(C)CCc2c3c(c(C)c(C)c2O1)OCN(CCCCCO)C3 | 6.28 µM | 5.71 µM | -49.6% | 101% | 70% | 60.8% | 29.3% | 6.08 µM | > 20 µM | 101% | 69% | 5.71 µM | 5.89 µM | 6.97 µM | 91% | 86.5% | 80.3% | 5.25 µM | 3.74 µM | 4 µM | growth at 10 µM [21]: 37.2%; GI50 [22]: 5.42 µM
CC(C)=CCC/C(C)=C/CC/C(C)=C/CC[C@]1(C)CCc2c3c(cc(C)c2O1)OCN(CCCCCCCCO)C3 | 1.08 µM | 0.544 µM | 0.55% | -56.9% | -61.4% | -90.9% | -88.1% | 2.98 µM | > 20 µM | -97.6% | -51.9% | 1.51 µM | 3.37 µM | 0.656 µM | -76.3% | -74.6% | -85.3% | 0.597 µM | 0.703 µM | 0.785 µM | growth at 10 µM [21]: -57.3%; GI50 [22]: 1.84 µM
CC(C)=CCC/C(C)=C/CC/C(C)=C/CC[C@]1(C)CCc2c3c(cc(C)c2O1)OCN(CCCO)C3 | 1.9 µM | 1.72 µM | -75.1% | 88.3% | 33.9% | -82.9% | -77.4% | 5.11 µM | > 20 µM | 42.5% | -77.7% | 1.63 µM | 1.96 µM | 1.79 µM | -62.1% | 4.52% | -35.9% | 1.79 µM | 1.78 µM | 1.04 µM | growth at 10 µM [21]: 15.3%; GI50 [22]: 1.46 µM
CC(C)=CCC/C(C)=C/CC/C(C)=C/CC[C@]1(C)CCc2c3c(c(C)c(C)c2O1)OCN(CCCCCCO)C3 | 2.96 µM | 2.73 µM | 2.49% | 13.4% | 62.8% | -63.7% | 7.87% | 2.66 µM | > 20 µM | 68.6% | 49.9% | 2.52 µM | 2.87 µM | 3.45 µM | 69.5% | 18.1% | 38.9% | 2.87 µM | 3.04 µM | 2.7 µM | growth at 10 µM [21]: 65.9%; GI50 [22]: 1.89 µM
CC(C)=CCC/C(C)=C/CC/C(C)=C/CC[C@]1(C)CCc2c3c(cc(C)c2O1)OCN(CCCCCO)C3 | 6.28 µM | 5.71 µM | -70.2% | 96.9% | 74.8% | -48.5% | 13% | 6.08 µM | 9.1 µM | 81.6% | -18.9% | 5.71 µM | 5.89 µM | 6.97 µM | 16.8% | 82% | 36.1% | 5.25 µM | 3.74 µM | 4 µM | growth at 10 µM [21]: 58.3%; GI50 [22]: 5.42 µM
